Results from ChEMBL document CHEMBL4196142, “Efficacy of Apigenin and Miltefosine Combination Therapy against Experimental Cutaneous Leishmaniasis” (J Nat Prod, 2018).
Each block holds one compound with its values, some of them ahead of it. The source made the active and inactive calls. The calls are words filed in the database; no cut-off is given here.

Columns and labels:
Leishmania amazonensis [1] = test: Antileishmanial activity against stationary-phase Leishmania amazonensis MHOM/BR/75/LTB0016 promastigotes infected in human THP1-derived macrophages by serial dilution based light microscopic method; assay type: functional, organism-based
Leishmania amazonensis [2] = test: (§1) Antileishmanial activity against stationary-phase Leishmania amazonensis MHOM/BR/75/LTB0016 promastigotes infected in human THP1-derived macrophages at test compound to miltefosine ratio of 4:1 by serial dilution based light microscopic method; assay type: functional, organism-based
Leishmania amazonensis [3] = test: (§2) Antileishmanial activity against stationary-phase Leishmania amazonensis MHOM/BR/75/LTB0016 promastigotes infected in human THP1-derived macrophages at test compound to miltefosine ratio of 3:2 by serial dilution based light microscopic method; assay type: functional, organism-based
Leishmania amazonensis [4] = test: (§3) Antileishmanial activity against stationary-phase Leishmania amazonensis MHOM/BR/75/LTB0016 promastigotes infected in human THP1-derived macrophages at test compound to miltefosine ratio of 2:3 by serial dilution based light microscopic method; assay type: functional, organism-based
Leishmania amazonensis [5] = test: (§4) Antileishmanial activity against stationary-phase Leishmania amazonensis MHOM/BR/75/LTB0016 promastigotes infected in human THP1-derived macrophages at test compound to miltefosine ratio of 1:4 by serial dilution based light microscopic method; assay type: functional, organism-based
Leishmania amazonensis [6] = test: as §1, with “Synergistic antileishmanial” for “Antileishmanial”, “macrophages assessed as fractional inhibitory concentration” for “macrophages”; assay type: functional
Method in brief: (§5)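 In the infected THP-1 macrophage fixed-ratio assay, FIC and ∑FIC came from each ratio's EC50 by the modified fixed-ratio isobologram method. Mean ∑FIC was the average of the ∑FICs and was used to classify the interaction; isobolograms were plotted from each ratio's FIC values.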

Leishmania amazonensis [7] = test: as §2, with “Synergistic antileishmanial” for “Antileishmanial”, “macrophages assessed as fractional inhibitory concentration” for “macrophages”; assay type: functional; method in brief: as §5
Leishmania amazonensis [8] = test: as §3, with “Synergistic antileishmanial” for “Antileishmanial”, “macrophages assessed as fractional inhibitory concentration” for “macrophages”; assay type: functional; method in brief: as §5
Leishmania amazonensis [9] = test: as §4, with “Synergistic antileishmanial” for “Antileishmanial”, “macrophages assessed as fractional inhibitory concentration” for “macrophages”; assay type: functional; method in brief: as §5
Leishmania amazonensis [10] = test: (§6) Antileishmanial activity against stationary-phase Leishmania amazonensis MHOM/BR/75/LTB0016 promastigotes infected in Balb/c mouse assessed as reduction in lesion size at 2 mg/kg, po administered once daily via orogastric tube starting from 7 days post infection for 32 days measured twice weekly during compound dosing by caliper method; assay type: functional, organism-based
Method in brief: (§7)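 Female BALB/c mice, 10−12 weeks, were infected intradermally in the right ear with 2 × 10^6 stationary-phase promastigotes in 10 μL PBS. From day 7 post-infection, dosing was oral by orogastric tube once daily, seven times per week, until day 32. Compound in DMSO (1% v/v), miltefosine in PBS; controls got vehicle suspension with DMSO 0.2% v/v. Lesion size was read by dial caliper twice weekly; n = 5.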

Leishmania amazonensis [11] = test: Antileishmanial activity against stationary-phase Leishmania amazonensis MHOM/BR/75/LTB0016 promastigotes infected in Balb/c mouse assessed as reduction in parasite load at 2 mg/kg, po administered once daily via orogastric tube starting from 7 days post infection for 32 days by dilution method; assay type: functional, organism-based
Method in brief: (§8)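 Ear infection and daily oral dosing were as for the lesion study in female BALB/c mice, ending at euthanasia on day 32. Infected ears were excised, weighed, minced in Schneider's medium with 10% FCS and serially diluted. Viable parasites per ear were estimated from the highest dilution still growing promastigotes after 7 days at 26 °C. Mean ± SE, n = 5 ears.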

Leishmania amazonensis [12] = test: as §6, with “Synergistic antileishmanial activity” for “Antileishmanial activity”, “at 1” for “at 2”, “dosing in presence of 4 mg/kg miltefosine” for “dosing”, “method relative to control” for “method”; assay type: functional; set-up: scale not given: the % may be the effect or the level left; method in brief: as §7
Leishmania amazonensis [13] = test: Synergistic antileishmanial activity against stationary-phase Leishmania amazonensis MHOM/BR/75/LTB0016 promastigotes infected in Balb/c mouse assessed as reduction in parasite load at 1 mg/kg, po administered once daily via orogastric tube starting from 7 days post infection for 32 days in presence of 4 mg/kg miltefosine by dilution method relative to control; assay type: functional; set-up: scale not given: the % may be the effect or the level left; method in brief: as §8
Mus musculus [14] = test: (§9) Renal toxicity in Balb/c mouse infected with stationary-phase Leishmania amazonensis MHOM/BR/75/LTB0016 promastigotes assessed as serum creatinine level at 2 mg/kg, po administered once daily via orogastric tube for 32 days starting from 7 days post infection measured post last dose (reference value: 0.61 +/- 0.06 mg/dl); assay type: organism-based; conditions: in vivo
Method in brief: (§10)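 Infected female BALB/c mice, dosed orally once daily from day 7 to day 32, had serum AST, ALT and creatinine measured by dry chemistry technology at the PDTIS-FIOCRUZ facility. Mean ± SE, n = 5.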

Mus musculus [15] = test: as §9, with “at 1” for “at 2”, “dose in presence of 4 mg/kg miltefosine” for “dose”; assay type: organism-based; conditions: in vivo; method in brief: as §10
Mus musculus [16] = test: as §9, with “Hepatotoxicity” for “Renal toxicity”, “AST” for “creatinine”, “161.1” for “0.61”, “20.99 U/L)” for “0.06 mg/dl)”; assay type: toxicity, organism-based; conditions: in vivo; method in brief: as §10
Mus musculus [17] = test: (§11) Hepatotoxicity in Balb/c mouse infected with stationary-phase Leishmania amazonensis MHOM/BR/75/LTB0016 promastigotes assessed as serum AST level at 1 mg/kg, po administered once daily via orogastric tube for 32 days starting from 7 days post infection measured post last dose in presence of 4 mg/kg miltefosine (reference value: 161.1 +/- 20.99 U/L); assay type: toxicity, organism-based; conditions: in vivo; method in brief: as §10
Mus musculus [18] = test: as §9, with “Hepatotoxicity” for “Renal toxicity”, “ALT” for “creatinine”, “88.41” for “0.61”, “8.77 U/L)” for “0.06 mg/dl)”; assay type: toxicity, organism-based; conditions: in vivo; method in brief: as §10
Mus musculus [19] = test: as §11, with “ALT” for “AST”, “88.41” for “161.1”, “8.77” for “20.99”; assay type: toxicity, organism-based; conditions: in vivo; method in brief: as §10
Leishmania amazonensis [20] = test: Antileishmanial activity against stationary-phase Leishmania amazonensis MHOM/BR/75/LTB0016 promastigotes infected in human THP1-derived macrophages at apigenin to test compound ratio of 4:1 by serial dilution based light microscopic method; assay type: functional, organism-based
Leishmania amazonensis [21] = test: Antileishmanial activity against stationary-phase Leishmania amazonensis MHOM/BR/75/LTB0016 promastigotes infected in human THP1-derived macrophages at apigenin to test compound ratio of 3:2 by serial dilution based light microscopic method; assay type: functional, organism-based
Leishmania amazonensis [22] = test: Antileishmanial activity against stationary-phase Leishmania amazonensis MHOM/BR/75/LTB0016 promastigotes infected in human THP1-derived macrophages at apigenin to test compound ratio of 2:3 by serial dilution based light microscopic method; assay type: functional, organism-based
Leishmania amazonensis [23] = test: Antileishmanial activity against stationary-phase Leishmania amazonensis MHOM/BR/75/LTB0016 promastigotes infected in human THP1-derived macrophages at apigenin to test compound ratio of 1:4 by serial dilution based light microscopic method; assay type: functional, organism-based
Leishmania amazonensis [24] = test: Synergistic antileishmanial activity against stationary-phase Leishmania amazonensis MHOM/BR/75/LTB0016 promastigotes infected in human THP1-derived macrophages assessed as fractional inhibitory concentration at apigenin to test compound ratio of 4:1 by serial dilution based light microscopic method; assay type: functional; method in brief: as §5
Leishmania amazonensis [25] = test: Synergistic antileishmanial activity against stationary-phase Leishmania amazonensis MHOM/BR/75/LTB0016 promastigotes infected in human THP1-derived macrophages assessed as fractional inhibitory concentration at apigenin to test compound ratio of 3:2 by serial dilution based light microscopic method; assay type: functional; method in brief: as §5
Leishmania amazonensis [26] = test: Synergistic antileishmanial activity against stationary-phase Leishmania amazonensis MHOM/BR/75/LTB0016 promastigotes infected in human THP1-derived macrophages assessed as fractional inhibitory concentration at apigenin to test compound ratio of 2:3 by serial dilution based light microscopic method; assay type: functional; method in brief: as §5
Leishmania amazonensis [27] = test: Synergistic antileishmanial activity against stationary-phase Leishmania amazonensis MHOM/BR/75/LTB0016 promastigotes infected in human THP1-derived macrophages assessed as fractional inhibitory concentration at apigenin to test compound ratio of 1:4 by serial dilution based light microscopic method; assay type: functional; method in brief: as §5
Leishmania amazonensis [28] = test: as §6, with “at 8” for “at 2”; assay type: functional, organism-based; method in brief: as §7
Leishmania amazonensis [29] = test: Antileishmanial activity against stationary-phase Leishmania amazonensis MHOM/BR/75/LTB0016 promastigotes infected in Balb/c mouse assessed as reduction in parasite load at 8 mg/kg, po administered once daily via orogastric tube starting from 7 days post infection for 32 days by dilution method; assay type: functional, organism-based; method in brief: as §8
Mus musculus [30] = test: as §9, with “at 8” for “at 2”; assay type: organism-based; conditions: in vivo; method in brief: as §10
Mus musculus [31] = test: as §11, with “at 8” for “at 1”, “dose” for “dose in presence of 4 mg/kg miltefosine”; assay type: toxicity, organism-based; conditions: in vivo; method in brief: as §10
Mus musculus [32] = test: as §11, with “serum ALT” for “serum AST”, “at 8” for “at 1”, “dose” for “dose in presence of 4 mg/kg miltefosine”, “value: 88.41” for “value: 161.1”, “+/- 8.77” for “+/- 20.99”; assay type: toxicity, organism-based; conditions: in vivo; method in brief: as §10

EC50 (Leishmania amazonensis [1]): 3850 nM
EC50 (Leishmania amazonensis [2]): 2990 nM
EC50 (Leishmania amazonensis [3]): 1430 nM
EC50 (Leishmania amazonensis [4]): 730 nM
EC50 (Leishmania amazonensis [5]): 160 nM
Compound: O=c1cc(-c2ccc(O)cc2)oc2cc(O)cc(O)c12 [APIGENIN]
FIC50 (Leishmania amazonensis [6]): 0.77
FIC50 (Leishmania amazonensis [7]): 0.37
FIC50 (Leishmania amazonensis [8]): 0.18
FIC50 (Leishmania amazonensis [9]): 0.04
Activity (Leishmania amazonensis [10]): Active
Activity (Leishmania amazonensis [11]): Active
Activity (Leishmania amazonensis [12]): 75%
Activity (Leishmania amazonensis [13]): 95%
Activity (Mus musculus [14]): 0.63 mg/dL
Activity (Mus musculus [15]): 0.69 mg/dL
Activity (Mus musculus [16]): 100.5 U/L
Activity (Mus musculus [17]): 115.1 U/L
Activity (Mus musculus [18]): 43.21 U/L
Activity (Mus musculus [19]): 53.55 U/L

EC50 (Leishmania amazonensis [1]): 750 nM
EC50 (Leishmania amazonensis [20]): 440 nM
EC50 (Leishmania amazonensis [21]): 730 nM
EC50 (Leishmania amazonensis [22]): 1530 nM
EC50 (Leishmania amazonensis [23]): 1130 nM
Compound: CCCCCCCCCCCCCCCCOP(=O)([O-])OCC[N+](C)(C)C [MILTEFOSINE]
FIC50 (Leishmania amazonensis [24]): 0.58
FIC50 (Leishmania amazonensis [25]): 0.96
FIC50 (Leishmania amazonensis [26]): 2.03
FIC50 (Leishmania amazonensis [27]): 1.5
Activity (Leishmania amazonensis [28]): Active
Activity (Leishmania amazonensis [29]): Active
Activity (Mus musculus [30]): 0.66 mg/dL
Activity (Mus musculus [31]): 271.1 U/L
Activity (Mus musculus [32]): 61.14 U/L
